Calb FLC = affects C. albicans growth with fluconazole. C. albicans CaCi-2 (fluconazole-resistant clinical isolate) + fluconazole, Alamar Blue growth, 48 h. growth inhibition, % (test concentration not listed). 300,000 tested, 0.57% active. AID 1979;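 active = growth inhibition above about 58% in most replicates, limit read from the data, passing the limit was not always enough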;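 note: all wells also contain fluconazole at 8 µg/ml as a sub-toxic cotreatment; 0% = median of DMSO wells and 100% = median of geldanamycin control wells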
Beta cell apopt = blocks beta cell apoptosis; AID 435005; 300,000 tested, 0.8% active; INS-1E cytokine-induced death, ATP luminescence, 48 h; percent of positive-control rescue, neutral wells zero; protection from apoptosis, % (no concentration beside the values);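 active = Every replicate reaches about 75%, or at least half do and their mean reaches it too, limit read from the data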;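 note: 0% = cytokine-treated negative control wells and 100% = positive control rescue; higher means more ATP so stronger rescue from cytokine killing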
NLRP3 yeast inh = inhibitors of NALP3 inflammasome in yeast | Yeast reconstituted NLRP3/ASC/caspase-1, beta-gal luminescence, 24 h | inhibition, % at 10 µM | 330,000 tested, 0.39% active;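 active = inhibition of 50% or more; inactive = inhibition below 50%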;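 note: plate controls were induced DMSO wells for no effect and uninduced yeast grown without galactose for full effect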
T cruzi repl = blocks replication of Trypanosoma cruzi | T. cruzi beta-gal in NIH3T3, luminescence, 90 h | inhibition, % (concentration not given with the values) | 300,000 tested, 1.4% active;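 active = mean inhibition across valid replicates above about 55%, limit read from the data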;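 note: signal also drops with host cell toxicity which is not excluded here; 0% = plate median of DMSO wells and 100% = zero luminescence signal; higher percent means less beta-gal luminescence so fewer parasites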
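assay system = mouse NIH/3T3 fibroblasts infected with β-gal-expressing T. cruzi Tulahuen C4 | input = 5,000 NIH/3T3 host cells per well | buffer or medium = DMEM plus 2% FBS | timing = 3 h host attachment, then at least 90 h co-culture | measured by = GalScreen luminescence, 60 min | evaluation = luminescence reflecting intracellular parasite burden, expressed as percent inhibition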
CSC inhib = cancer stem cell inhibition; 300,000 tested, 1.1% active; inhibition, % at 7.5 µM; cancer stem cell-like cells viability, luminescence; in the data active = inhibition above about 75%; tested in HMLE shEcad cells
Mdm2-MdmX inh = human Mdm2/MdmX binding inhibition; O15151+Q00987; SaOS-2 split-luciferase Mdm2/MdmX complementation, luminescence; inhibition, % at 8 µM; 330,000 tested, 3% active; AID 485346;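 active = inhibition of at least 50% at 8 µM in the primary screen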
Target sequence (O15151 whole entry, looked up): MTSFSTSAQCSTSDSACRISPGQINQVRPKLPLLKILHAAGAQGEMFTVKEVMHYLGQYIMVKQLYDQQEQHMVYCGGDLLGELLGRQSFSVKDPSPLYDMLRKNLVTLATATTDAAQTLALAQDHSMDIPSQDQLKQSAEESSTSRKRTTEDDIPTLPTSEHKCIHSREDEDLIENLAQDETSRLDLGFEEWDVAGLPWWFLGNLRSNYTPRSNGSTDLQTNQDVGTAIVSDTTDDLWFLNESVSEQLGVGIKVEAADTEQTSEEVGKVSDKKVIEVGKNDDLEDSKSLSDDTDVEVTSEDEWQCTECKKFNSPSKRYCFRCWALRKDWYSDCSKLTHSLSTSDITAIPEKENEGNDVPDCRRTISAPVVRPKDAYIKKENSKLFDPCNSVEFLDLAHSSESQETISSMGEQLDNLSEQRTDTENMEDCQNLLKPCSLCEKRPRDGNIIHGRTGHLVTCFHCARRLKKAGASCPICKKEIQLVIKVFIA
Target sequence (Q00987 whole entry, looked up): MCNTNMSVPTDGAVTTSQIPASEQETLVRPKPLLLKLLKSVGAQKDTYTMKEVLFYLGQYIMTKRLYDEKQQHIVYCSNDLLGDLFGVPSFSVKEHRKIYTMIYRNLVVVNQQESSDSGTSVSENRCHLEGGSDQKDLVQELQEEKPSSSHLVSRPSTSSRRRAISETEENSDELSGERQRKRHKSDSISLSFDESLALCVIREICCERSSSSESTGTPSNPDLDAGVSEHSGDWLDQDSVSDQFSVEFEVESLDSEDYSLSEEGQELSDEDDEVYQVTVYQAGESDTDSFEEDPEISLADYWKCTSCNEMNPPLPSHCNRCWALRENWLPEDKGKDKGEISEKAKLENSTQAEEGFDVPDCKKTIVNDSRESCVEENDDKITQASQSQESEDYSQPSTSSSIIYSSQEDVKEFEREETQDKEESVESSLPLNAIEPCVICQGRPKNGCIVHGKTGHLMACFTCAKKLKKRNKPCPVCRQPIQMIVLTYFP
Mdm2 MdmX conf = confirmation of human Mdm2/MdmX interaction inhibitors | shares compounds with Mdm2-MdmX inh | Mdm2-MdmX binding, luminescent assay | inhibition, % at 8 µM | 10,000 tested, 55% active | AID 489028; in the data active = inhibition above about 40%
Full FLuc ctr = inhibits full-length luciferase, flagging false Mdm2/MdmX hits | shares compounds with Mdm2-MdmX inh | SaOS-2 full-length luciferase counterscreen, luminescence | inhibition, % at 8 µM | 6,200 tested, 77% active | AID 504607;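 active = mean inhibition at 8 µM reaching about 37%, which flags the compound as non-specific, limit read from the data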;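 note: p53-null SaOS-2 cells with luciferase driven by a doxycycline-inducible promoter; compound on cells about two nights before reading with doxycycline added after day one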
Numbers without * were called inactive. The list is not random: actives were taken first. Their share in the collection is about 5.3%.

For CC(C)NC(=O)c1cc(-c2cccs2)nc2ccccc12 the results were Calb FLC -32, Beta cell apopt -1, NLRP3 yeast inh 7, T cruzi repl -3, CSC inhib -7 and Mdm2-MdmX inh 13.
Cc1ccc(C(C#N)c2ccc3c(C(F)(F)F)cc(C(F)(F)F)nc3n2)cc1 (centres undefined) was read as Calb FLC 4, Beta cell apopt 39, NLRP3 yeast inh 37, T cruzi repl 41, CSC inhib 86*, Mdm2-MdmX inh 58* and Mdm2 MdmX conf -1.
For CCN(Cc1ccccc1)S(=O)(=O)c1ccc(C(=O)N(CCCN(C)C)c2nc3c(C)c(C)ccc3s2)cc1 the results were Calb FLC 36, NLRP3 yeast inh 19, T cruzi repl 60*, CSC inhib -3, Mdm2-MdmX inh 97*, Mdm2 MdmX conf 46* and Full FLuc ctr 49*.
Screening COc1ccc(N(CC(=O)NC2CC2)S(=O)(=O)c2ccccc2)cc1 returned Calb FLC 3, Beta cell apopt -7, NLRP3 yeast inh 13, T cruzi repl 15, CSC inhib -6 and Mdm2-MdmX inh -10.
For CCOc1cc(NC(=O)c2ccccn2)c(OCC)cc1NC(=O)c1ccccc1 the results were Calb FLC 8, Beta cell apopt -1, NLRP3 yeast inh -7, T cruzi repl 1, CSC inhib inconclusive and Mdm2-MdmX inh 25.
Screening Cc1ccc(Cn2ccc(NC(=O)c3nn(C)cc3[N+](=O)[O-])n2)cc1 returned Calb FLC 16, Beta cell apopt -25, NLRP3 yeast inh 19, T cruzi repl inconclusive, Mdm2-MdmX inh 59*, Mdm2 MdmX conf 63* and Full FLuc ctr 68*.
`Cc1ccnc(NCc2ccc(Br)cc2)c1` gave Calb FLC -31, Beta cell apopt -15, NLRP3 yeast inh 33, T cruzi repl 5, CSC inhib 8 and Mdm2-MdmX inh 18.
For N/C(=N\OC(=O)c1ccc(Cl)cc1Cl)c1ccccc1 the results were Calb FLC 4, Beta cell apopt 4, NLRP3 yeast inh 18, T cruzi repl 10, CSC inhib 2 and Mdm2-MdmX inh -35.
For COc1ccc(CCN2C(=O)CC(Cc3ccccc3)C2=O)cc1OC (centres undefined) the results were Calb FLC -3, Beta cell apopt -7, NLRP3 yeast inh 7, T cruzi repl -6, CSC inhib -5 and Mdm2-MdmX inh 6.
Cc1nc2ncnn2c(Nc2ccc3c(c2)OCCO3)c1C was read as Calb FLC 7, Beta cell apopt -4, NLRP3 yeast inh -10, T cruzi repl -4, CSC inhib -4 and Mdm2-MdmX inh 4.
`O=c1[nH]c2ccc([N+](=O)[O-])cc2nc1/C=C(\O)c1ccccc1` gave Calb FLC 3, Beta cell apopt 31, NLRP3 yeast inh 6, T cruzi repl -22, CSC inhib -10, Mdm2-MdmX inh 81* and Mdm2 MdmX conf -8.
COC(=O)N1C(=O)[C@](Cc2ccccc2)(c2ccccc2)N1C(=O)OC was read as Calb FLC -8, Beta cell apopt 4, NLRP3 yeast inh 10, T cruzi repl -12, CSC inhib 9, Mdm2-MdmX inh 55* and Mdm2 MdmX conf 25.
`CCOc1ccc(CCNS(=O)(=O)c2ccc3c(c2)oc(=O)n3C)cc1OCC` gave Calb FLC 12, Beta cell apopt -7, NLRP3 yeast inh 10, T cruzi repl 8, CSC inhib -3 and Mdm2-MdmX inh 0.
Screening COc1ccc(CNCCC2(Cc3ccccc3)CC(C)N(C)CC2C)cc1OC (centres undefined) returned Calb FLC 4, Beta cell apopt 3, NLRP3 yeast inh 24, T cruzi repl 32, CSC inhib -8, Mdm2-MdmX inh 61* and Mdm2 MdmX conf 29.
Screening CCc1ccc2[nH]c(=O)c(C(c3nnnn3Cc3ccco3)N3CCC(C)CC3)cc2c1 (centres undefined) returned Calb FLC 20, Beta cell apopt 3, NLRP3 yeast inh 6, T cruzi repl 1, CSC inhib -11 and Mdm2-MdmX inh 39.
`COc1ccc(C(=O)COC(=O)c2cc(S(=O)(=O)N3CCCCC3)ccc2N2CCOCC2)c(OC)c1` gave Calb FLC -4, Beta cell apopt 7, NLRP3 yeast inh 10, T cruzi repl 46, CSC inhib -7 and Mdm2-MdmX inh 2.
`Cc1ccc2[nH]c(=O)c3cc(C(=O)N(C)c4ccc(C)c(C)c4)sc3c2c1` gave Calb FLC -3, Beta cell apopt 8, NLRP3 yeast inh 3, T cruzi repl 35, CSC inhib 27, Mdm2-MdmX inh 65*, Mdm2 MdmX conf 40* and Full FLuc ctr 67*.
`CC(=O)O[C@H]1CC[C@@]2(C)[C@@H](CC[C@H]3[C@@H]4CC[C@H](C(C)O)[C@@]4(C)CC(=O)[C@@H]32)C1` (some centres undefined) gave Calb FLC -3, Beta cell apopt -7, NLRP3 yeast inh 17, T cruzi repl -10, CSC inhib 8 and Mdm2-MdmX inh 14.
For CCCCn1c(O)c(N=NC(=O)c2ccncc2)c2cc(Br)ccc21 the results were Calb FLC 4, Beta cell apopt 10, NLRP3 yeast inh 16, T cruzi repl 16, CSC inhib 51, Mdm2-MdmX inh 64*, Mdm2 MdmX conf 40* and Full FLuc ctr 63*.
CCOC(=O)c1cnc(-n2nc(C)cc2C)nc1NC1CCCC1 was read as Calb FLC -8, Beta cell apopt 97*, NLRP3 yeast inh 30, T cruzi repl 52, CSC inhib -6, Mdm2-MdmX inh 76*, Mdm2 MdmX conf 42* and Full FLuc ctr 43*.
Screening Oc1c(Br)cc(/C=N/Nc2ccc(Cl)nn2)cc1Br returned Calb FLC 41, Beta cell apopt 3, NLRP3 yeast inh 25, T cruzi repl 5, CSC inhib -2 and Mdm2-MdmX inh -32.
`CCC1CCCCN1CCCNC(=O)c1cn(CC)c2ccc(S(=O)(=O)N3CCc4ccccc4C3)cc2c1=O` (centres undefined) gave Calb FLC 2, Beta cell apopt -4, NLRP3 yeast inh 3, T cruzi repl 29, CSC inhib 7, Mdm2-MdmX inh 90*, Mdm2 MdmX conf 50* and Full FLuc ctr 55*.
For Nc1nc2ccc(C(=O)NCCOC(=O)C3CCCCC3)cc2s1 the results were Calb FLC 12, Beta cell apopt -3, NLRP3 yeast inh 6, T cruzi repl -9, CSC inhib -5 and Mdm2-MdmX inh 1.
`O=C(Oc1ccc2c(c1)O/C(=C\c1ccncc1)C2=O)c1ccccc1` gave Calb FLC 5, Beta cell apopt -9, NLRP3 yeast inh 4, T cruzi repl 1, CSC inhib -3 and Mdm2-MdmX inh 20.

Assay outcomes as filed in PubChem BioAssay.
